# Numbered stars: 1 amine (or outer) side, 2 acyl side, 3 side chain; on linkers, the order of the positions; unused ones are H or OH. Bridge positions count the residues as written; N and C are the ends. Square brackets hold non-standard residues; d marks the D form. Peptide text beside a SMILES is read from it. * marks the point of attachment. hTyr(3S-OH,4S-OH,3'-OSO3H) = N[C@H](C(=O)O)[C@H](O)[C@@H](O)c1ccc(O)c(OS(=O)(=O)O)c1; Orn(4R-OH,5R-OH) = O=C([C@H](C[C@@H](O)[C@@H](O)N[*:3])N[*:1])[*:2]; Pro(3S-OH,4S-Me) = C[C@H]1CN[C@H](C(=O)O)[C@H]1O; X1 = CCCCCOc1ccc(-c2cc(-c3ccc(C(=O)*)cc3)no2)cc1; Gln(3R-OH) = NC(=O)C[C@@H](O)[C@H](N)C(=O)O; Hyp = O=C(O)[C@@H]1C[C@@H](O)CN1
# Assays:
# Aspergillus lentulus [1] = test: Antimicrobial activity against Aspergillus lentulus isolate CNM-CM-1290 obtained from sputum of patient after 48 hrs by broth microdilution method; assay type: functional; settings: isolate CNM-CM-1290, 48 h, read-out: MEC
# Procedure, shortened: (§1)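 CLSI M38-A broth microdilution with modifications: RPMI 1640 with L-glutamine, 2% glucose, buffered to pH 7 with 0.165 M MOPS. Inoculum of 1 × 10^5 to 5 × 10^5 CFU/ml from 3- to 5-day-old cultures. Incubated 35°C, 48 h, humid. Visual reading with a mirror. MIC is complete growth inhibition; echinocandin MEC is hyphal morphological alteration. Azoles 8 to 0.015 μg/ml; others 16 to 0.03 μg/ml.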
# Aspergillus lentulus [2] = test: Antimicrobial activity against Aspergillus lentulus isolate CNM-CM-3537 obtained from sputum of patient after 48 hrs by broth microdilution method; assay type: functional; settings: isolate CNM-CM-3537, 48 h, read-out: MEC; procedure, shortened: as §1
# Aspergillus viridinutans [3] = test: Antimicrobial activity against Aspergillus viridinutans isolate CNM-CM-3147 obtained from oropharyngeal exudate of patient after 48 hrs by broth microdilution method; assay type: functional; settings: isolate CNM-CM-3147, 48 h, read-out: MEC; procedure, shortened: as §1
# [4] = test system: Aspergillus fumigatiaffinis; test: Antimicrobial activity against Aspergillus fumigatiaffinis isolate CNM-CM-3227 obtained from bronchoalveolar lavage fluid of patient after 48 hrs by broth microdilution method; settings: isolate CNM-CM-3227, Lung, read-out: MEC
# Aspergillus lentulus [5] = test: Antimicrobial activity against Aspergillus lentulus isolate CNM-CM-4428 obtained from skin of patient after 48 hrs by broth microdilution method; assay type: functional; settings: isolate CNM-CM-4428, 48 h, read-out: MEC; procedure, shortened: as §1
# Aspergillus lentulus [6] = test: Antimicrobial activity against Aspergillus lentulus isolate CNM-CM-3599 obtained from sputum of patient after 48 hrs by broth microdilution method; assay type: functional; settings: isolate CNM-CM-3599, 48 h, read-out: MEC; procedure, shortened: as §1
# Aspergillus lentulus [7] = test: Antimicrobial activity against Aspergillus lentulus isolate CNM-CM-3583 obtained from sputum of patient after 48 hrs by broth microdilution method; assay type: functional; settings: isolate CNM-CM-3583, 48 h, read-out: MEC; procedure, shortened: as §1
# Aspergillus lentulus [8] = test: Antimicrobial activity against Aspergillus lentulus isolate CNM-CM-3364 obtained from bronchoalveolar lavage fluid of patient after 48 hrs by broth microdilution method; assay type: functional; settings: isolate CNM-CM-3364, Lung, read-out: MEC; procedure, shortened: as §1
# [9] = test system: Neosartorya pseudofischeri; test: Antimicrobial activity against Neosartorya pseudofischeri isolate CNM-CM-4060 obtained from sputum of patient after 48 hrs by broth microdilution method; assay type: functional; settings: Aspergillus thermomutatus, read-out: MEC
# Procedure, shortened: (§2)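 CLSI M38-A broth microdilution with modifications: RPMI 1640 with L-glutamine, MOPS-buffered to pH 7, plus 2% glucose. Inoculum 1 × 10^5 to 5 × 10^5 CFU/ml from 3–5-day cultures. Incubated at 35°C for 48 h, humid. Read visually with a mirror. MIC = complete growth inhibition; echinocandin MEC = altered hyphal morphology. QC strain A. fumigatus ATCC 2004305.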
# [10] = test system: Neosartorya pseudofischeri; test: Antimicrobial activity against Neosartorya pseudofischeri isolate CNM-CM-3914 obtained from nail of patient after 48 hrs by broth microdilution method; assay type: functional; settings: Aspergillus thermomutatus, isolate CNM-CM-3914, 48 h; read-out: MEC; procedure, shortened: as §2
# Neosartorya hiratsukae [11] = test: Antimicrobial activity against Neosartorya hiratsukae isolate CNM-CM-4328 obtained from cornea of patient after 48 hrs by broth microdilution method; assay type: functional; settings: Aspergillus hiratsukae, isolate CNM-CM-4328, Cornea, read-out: MEC; procedure, shortened: as §1
# [12] = test system: Neosartorya pseudofischeri; test: Antimicrobial activity against Neosartorya pseudofischeri isolate CNM-CM-2270 obtained from sputum of patient after 48 hrs by broth microdilution method; assay type: functional; settings: Aspergillus thermomutatus, isolate CNM-CM-2270, 48 h; read-out: MEC; procedure, shortened: as §2
# Aspergillus lentulus [13] = test: Antimicrobial activity against Aspergillus lentulus isolate CNM-CM-3134 obtained from sputum of patient after 48 hrs by broth microdilution method; assay type: functional; settings: isolate CNM-CM-3134, 48 h, read-out: MEC; procedure, shortened: as §1
# Neosartorya hiratsukae [14] = test: Antimicrobial activity against Neosartorya hiratsukae isolate CNM-CM-3740 obtained from oropharyngeal exudate of patient after 48 hrs by broth microdilution method; assay type: functional; settings: Aspergillus hiratsukae, isolate CNM-CM-3740, 48 h; read-out: MEC; procedure, shortened: as §1
# Neosartorya hiratsukae [15] = test: Antimicrobial activity against Neosartorya hiratsukae isolate CNM-CM-3303 obtained from skin of patient after 48 hrs by broth microdilution method; assay type: functional; settings: Aspergillus hiratsukae, isolate CNM-CM-3303, 48 h; read-out: MEC; procedure, shortened: as §1
# Aspergillus lentulus [16] = test: Antimicrobial activity against Aspergillus lentulus isolate CNM-CM-4420 obtained from nail of patient after 48 hrs by broth microdilution method; assay type: functional; settings: isolate CNM-CM-4420, 48 h, read-out: MEC; procedure, shortened: as §1
# Aspergillus lentulus [17] = test: Antimicrobial activity against Aspergillus lentulus isolate CNM-CM-4370 obtained from sputum of patient after 48 hrs by broth microdilution method; assay type: functional; settings: isolate CNM-CM-4370, 48 h, read-out: MEC; procedure, shortened: as §1
# Aspergillus lentulus [18] = test: Antimicrobial activity against Aspergillus lentulus isolate CNM-CM-4330 obtained from sputum of patient after 48 hrs by broth microdilution method; assay type: functional; settings: isolate CNM-CM-4330, 48 h, read-out: MEC; procedure, shortened: as §1
# Neosartorya hiratsukae [19] = test: Antimicrobial activity against Neosartorya hiratsukae isolate CNM-CM-3764 obtained from oropharyngeal exudate of patient after 48 hrs by broth microdilution method; assay type: functional; settings: Aspergillus hiratsukae, isolate CNM-CM-3764, 48 h; read-out: MEC; procedure, shortened: as §1
# Aspergillus lentulus [20] = test: Antimicrobial activity against Aspergillus lentulus isolate CNM-CM-4415 obtained from sputum of patient after 48 hrs by broth microdilution method; assay type: functional; settings: isolate CNM-CM-4415, 48 h, read-out: MEC; procedure, shortened: as §1
# Aspergillus lentulus [21] = test: Antimicrobial activity against Aspergillus lentulus isolate CNM-CM-3538 obtained from sputum of patient after 48 hrs by broth microdilution method; assay type: functional; settings: isolate CNM-CM-3538, 48 h, read-out: MEC; procedure, shortened: as §1
# [22] = test system: Aspergillus fumisynnematus; test: Antimicrobial activity against Aspergillus fumisynnematus isolate CNM-CM-4063 obtained from bronchoalveolar aspirate of patient after 48 hrs by broth microdilution method; assay type: functional; settings: isolate CNM-CM-4063, Lung, read-out: MEC; procedure, shortened: as §1
# Aspergillus viridinutans [23] = test: Antimicrobial activity against Aspergillus viridinutans isolate CNM-CM-4518 obtained from nail of patient after 48 hrs by broth microdilution method; assay type: functional; settings: isolate CNM-CM-4518, 48 h, read-out: MEC; procedure, shortened: as §1
# Aspergillus lentulus [24] = test: Antimicrobial activity against Aspergillus lentulus isolate CNM-CM-4387 obtained from sputum of patient after 48 hrs by broth microdilution method; assay type: functional; settings: isolate CNM-CM-4387, 48 h, read-out: MEC; procedure, shortened: as §1
# [25] = test system: Neosartorya pseudofischeri; test: Antimicrobial activity against Neosartorya pseudofischeri isolate CNM-CM-3769 obtained from sputum of patient after 48 hrs by broth microdilution method; assay type: functional; settings: Aspergillus thermomutatus, read-out: MEC; procedure, shortened: as §2
# [26] = test system: Aspergillus fumigatiaffinis; test: Antimicrobial activity against Aspergillus fumigatiaffinis isolate CNM-CM-2280 obtained from sputum of patient after 48 hrs by broth microdilution method; settings: isolate CNM-CM-2280, 48 h, read-out: MEC
# Aspergillus lentulus [27] = test: Antimicrobial activity against Aspergillus lentulus isolate CNM-CM-4426 obtained from sputum of patient after 48 hrs by broth microdilution method; assay type: functional; settings: isolate CNM-CM-4426, 48 h, read-out: MEC; procedure, shortened: as §1
# Neosartorya hiratsukae [28] = test: Antimicrobial activity against Neosartorya hiratsukae isolate CNM-CM-3305 obtained from skin of patient after 48 hrs by broth microdilution method; assay type: functional; settings: Aspergillus hiratsukae, isolate CNM-CM-3305, 48 h; read-out: MEC; procedure, shortened: as §1
# Aspergillus fumigatus = test: Antimicrobial activity against Aspergillus fumigatus ATCC 2004305 after 48 hrs by broth microdilution method; assay type: functional; settings: ATCC 2004305, 48 h, read-out: MEC
compound,measurement,setting,value
"CCCCCOc1ccc(-c2cc(-c3ccc(C(=O)N[C@H]4C[C@@H](O)[C@@H](O)NC(=O)[C@@H]5[C@@H](O)[C@@H](C)CN5C(=O)[C@H]([C@H](O)CC(N)=O)NC(=O)[C@H]([C@H](O)[C@@H](O)c5ccc(O)c(OS(=O)(=O)O)c5)NC(=O)[C@@H]5C[C@@H](O)CN5C(=O)[C@H]([C@@H](C)O)NC4=O)cc3)no2)cc1 [MICAFUNGIN] (X1-[Orn(4R-OH,5R-OH)]T[Hyp][hTyr(3S-OH,4S-OH,3'-OSO3H)][Gln(3R-OH)][Pro(3S-OH,4S-Me)]; lactam 1-C)",minimal effective concentration,Aspergillus lentulus [1],0.05 µg/mL
same,minimal effective concentration,Aspergillus lentulus [2],0.04 µg/mL
same,minimal effective concentration,Aspergillus viridinutans [3],0.2 µg/mL
same,minimal effective concentration,[4],0.08 µg/mL
same,minimal effective concentration,Aspergillus lentulus [5],0.03 µg/mL
same,minimal effective concentration,Aspergillus lentulus [6],0.03 µg/mL
same,minimal effective concentration,Aspergillus lentulus [7],0.03 µg/mL
same,minimal effective concentration,Aspergillus lentulus [8],0.03 µg/mL
same,minimal effective concentration,[9],0.03 µg/mL
same,minimal effective concentration,[10],0.03 µg/mL
same,minimal effective concentration,Neosartorya hiratsukae [11],0.03 µg/mL
same,minimal effective concentration,[12],0.26 µg/mL
same,minimal effective concentration,Aspergillus lentulus [13],0.07 µg/mL
same,minimal effective concentration,Neosartorya hiratsukae [14],0.03 µg/mL
same,minimal effective concentration,Neosartorya hiratsukae [15],0.03 µg/mL
same,minimal effective concentration,Aspergillus lentulus [16],0.03 µg/mL
same,minimal effective concentration,Aspergillus lentulus [17],0.03 µg/mL
same,minimal effective concentration,Aspergillus lentulus [18],0.03 µg/mL
same,minimal effective concentration,Neosartorya hiratsukae [19],0.04 µg/mL
same,minimal effective concentration,Aspergillus lentulus [20],0.03 µg/mL
same,minimal effective concentration,Aspergillus lentulus [21],0.1 µg/mL
same,minimal effective concentration,[22],0.03 µg/mL
same,minimal effective concentration,Aspergillus viridinutans [23],0.03 µg/mL
same,minimal effective concentration,Aspergillus lentulus [24],0.03 µg/mL
same,minimal effective concentration,[25],0.06 µg/mL
same,minimal effective concentration,[26],0.04 µg/mL
same,minimal effective concentration,Aspergillus lentulus [27],0.03 µg/mL
same,minimal effective concentration,Neosartorya hiratsukae [28],0.14 µg/mL
same,minimal effective concentration,Aspergillus fumigatus,0.03 µg/mL
